In ChEMBL document CHEMBL1154352, “Toll-like receptor 7 selective synthetic oligoribonucleotide agonists: synthesis and structure-activity relationship studies” (J Med Chem, 2009):
Active and inactive are the calls of the source. The rule behind the calls is not given here.

Columns and labels:
[1] = molecular target: T1, Toll-like receptor 7 (Homo sapiens) (UniProt Q9NYK1); assay: Activation of human TLR7 expressed in HEK293XL assessed as induction of NF-kappaB activity by reporter gene assay
T1 sequence (whole entry): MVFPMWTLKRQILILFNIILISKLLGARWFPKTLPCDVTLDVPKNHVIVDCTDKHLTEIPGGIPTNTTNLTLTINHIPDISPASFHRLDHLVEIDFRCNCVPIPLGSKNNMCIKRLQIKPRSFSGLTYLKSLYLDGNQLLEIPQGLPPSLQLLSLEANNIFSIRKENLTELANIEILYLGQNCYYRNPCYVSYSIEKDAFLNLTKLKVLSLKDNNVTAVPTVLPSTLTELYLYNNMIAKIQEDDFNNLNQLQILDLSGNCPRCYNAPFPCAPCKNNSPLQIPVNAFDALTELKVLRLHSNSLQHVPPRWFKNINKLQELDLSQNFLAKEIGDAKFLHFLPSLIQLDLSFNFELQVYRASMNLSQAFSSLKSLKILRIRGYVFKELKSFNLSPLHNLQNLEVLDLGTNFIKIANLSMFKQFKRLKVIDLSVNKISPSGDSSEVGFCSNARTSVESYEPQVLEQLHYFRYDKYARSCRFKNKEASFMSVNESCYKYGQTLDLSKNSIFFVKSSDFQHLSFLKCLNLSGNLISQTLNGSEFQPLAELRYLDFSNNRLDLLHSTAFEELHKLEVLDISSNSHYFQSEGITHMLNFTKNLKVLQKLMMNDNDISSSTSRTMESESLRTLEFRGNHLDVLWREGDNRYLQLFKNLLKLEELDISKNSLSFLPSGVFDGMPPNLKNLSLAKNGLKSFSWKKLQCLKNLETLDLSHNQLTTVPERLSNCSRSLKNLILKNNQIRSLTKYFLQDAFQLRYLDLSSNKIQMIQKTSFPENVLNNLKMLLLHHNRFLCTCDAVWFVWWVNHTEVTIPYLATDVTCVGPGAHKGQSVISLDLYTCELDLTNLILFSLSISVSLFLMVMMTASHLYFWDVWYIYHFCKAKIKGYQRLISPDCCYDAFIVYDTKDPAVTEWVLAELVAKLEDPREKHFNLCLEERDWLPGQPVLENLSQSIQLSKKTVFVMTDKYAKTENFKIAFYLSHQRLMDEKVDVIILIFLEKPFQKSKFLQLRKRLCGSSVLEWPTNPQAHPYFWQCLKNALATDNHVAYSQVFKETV
Method in brief: (§1)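 HEK293 cells stably expressing human TLR7 or TLR8, transiently transfected with SEAP reporter plasmid; medium replaced, SIMRA compounds added, 18 h incubation. Supernatant SEAP measured by QuantiBlue; expressed as fold increase in NF-κB activity over PBS control. Tabulated data at 50 μg/mL, representative of three independent experiments.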

[2] = molecular target: T2, Toll-like receptor 8 (Homo sapiens) (UniProt Q9NR97); assay: Activation of human TLR8 expressed in HEK293XL assessed as induction of NF-kappaB activity by reporter gene assay; method in brief: as §1
T2 sequence (whole entry): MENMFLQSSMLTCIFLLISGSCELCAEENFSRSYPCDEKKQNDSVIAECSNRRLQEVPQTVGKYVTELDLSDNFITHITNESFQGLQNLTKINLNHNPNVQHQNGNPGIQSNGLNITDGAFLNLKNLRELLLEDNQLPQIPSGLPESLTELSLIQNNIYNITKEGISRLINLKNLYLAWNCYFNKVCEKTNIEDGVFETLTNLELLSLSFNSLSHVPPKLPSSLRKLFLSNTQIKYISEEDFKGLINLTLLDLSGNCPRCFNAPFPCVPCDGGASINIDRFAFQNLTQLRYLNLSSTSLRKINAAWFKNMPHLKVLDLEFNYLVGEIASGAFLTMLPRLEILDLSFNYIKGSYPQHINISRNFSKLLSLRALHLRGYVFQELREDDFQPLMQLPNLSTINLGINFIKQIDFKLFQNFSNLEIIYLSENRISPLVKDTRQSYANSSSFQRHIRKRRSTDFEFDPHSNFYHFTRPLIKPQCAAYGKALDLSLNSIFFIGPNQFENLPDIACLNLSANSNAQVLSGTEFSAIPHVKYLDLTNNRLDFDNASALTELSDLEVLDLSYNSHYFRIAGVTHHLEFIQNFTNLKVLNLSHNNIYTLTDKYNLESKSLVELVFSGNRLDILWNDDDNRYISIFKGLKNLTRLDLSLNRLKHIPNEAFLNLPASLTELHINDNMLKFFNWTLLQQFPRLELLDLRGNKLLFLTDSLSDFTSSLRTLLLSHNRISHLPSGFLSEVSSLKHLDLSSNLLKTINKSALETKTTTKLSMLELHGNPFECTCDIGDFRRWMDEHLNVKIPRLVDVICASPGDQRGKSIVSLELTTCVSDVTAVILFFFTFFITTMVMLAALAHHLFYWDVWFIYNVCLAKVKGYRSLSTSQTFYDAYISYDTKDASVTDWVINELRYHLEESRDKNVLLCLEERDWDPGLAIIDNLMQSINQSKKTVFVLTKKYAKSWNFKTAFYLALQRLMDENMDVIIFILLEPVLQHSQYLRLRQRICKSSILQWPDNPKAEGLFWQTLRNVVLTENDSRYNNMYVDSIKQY

| Activity [1] | Activity [2] | SMILES |
| --- | --- | --- |
| Active | Active | Nc1ccn([C@@H]2O[C@H](COP(=O)(S)O[C@H]3[C@@H](O)[C@H](n4cnc5c(N)ncnc54)O[C@@H]3CO)[C@@H](OP(=O)(S)OC[C@H]3O[C@@H](n4ccc(=O)[nH]c4=O)[C@H](O)[C@@H]3OP(=O)(S)OC[C@H]3O[C@@H](n4ccc(=O)[nH]c4=O)[C@H](O)[C@@H]3OP(=O)(S)OC[C@H]3O[C@@H](n4ccc5c(=O)[nH]c(N)nc54)[C@H](O)[C@@H]3OP(=O)(S)OC[C@H]3O[C@@H](n4cnc5c(N)ncnc54)[C@H](O)[C@@H]3OP(=O)(S)OC[C@H]3O[C@@H](n4ccc(N)nc4=O)[C@H](O)[C@@H]3OP(=O)(S)OC[C@H]3O[C@@H](n4ccc5c(=O)[nH]c(N)nc54)[C@H](O)[C@@H]3OP(=O)(S)OC[C@H]3O[C@@H](n4cnc5c(N)ncnc54)[C@H](O)[C@@H]3OP(=O)(S)OC[C@H]3O[C@@H](n4ccc(=O)[nH]c4=O)[C@H](O)[C@@H]3OP(=O)(S)OC[C@H]3O[C@@H](n4ccc(=O)[nH]c4=O)[C@H](O)[C@@H]3OP(=O)(S)OCC(O)COP(=O)(S)O[C@H]3[C@@H](O)[C@H](n4ccc(=O)[nH]c4=O)O[C@@H]3COP(=O)(S)O[C@H]3[C@@H](O)[C@H](n4ccc(=O)[nH]c4=O)O[C@@H]3COP(=O)(S)O[C@H]3[C@@H](O)[C@H](n4cnc5c(N)ncnc54)O[C@@H]3COP(=O)(S)O[C@H]3[C@@H](O)[C@H](n4ccc5c(=O)[nH]c(N)nc54)O[C@@H]3COP(=O)(S)O[C@H]3[C@@H](O)[C@H](n4ccc(N)nc4=O)O[C@@H]3COP(=O)(S)O[C@H]3[C@@H](O)[C@H](n4cnc5c(N)ncnc54)O[C@@H]3COP(=O)(S)O[C@H]3[C@@H](O)[C@H](n4ccc5c(=O)[nH]c(N)nc54)O[C@@H]3COP(=O)(S)O[C@H]3[C@@H](O)[C@H](n4ccc(=O)[nH]c4=O)O[C@@H]3COP(=O)(S)O[C@H]3[C@@H](O)[C@H](n4ccc(=O)[nH]c4=O)O[C@@H]3COP(=O)(S)O[C@H]3[C@@H](O)[C@H](n4ccc(N)nc4=O)O[C@@H]3COP(=O)(S)O[C@H]3[C@@H](O)[C@H](n4cnc5c(N)ncnc54)O[C@@H]3CO)[C@H]2O)c(=O)n1 (some centres undefined) |
| Active | Active | Nc1ccn([C@@H]2O[C@H](COP(=O)(S)O[C@H]3[C@@H](O)[C@H](n4cnc5c(N)ncnc54)O[C@@H]3CO)[C@@H](OP(=O)(S)OC[C@H]3O[C@@H](n4ccc(=O)[nH]c4=O)[C@H](O)[C@@H]3OP(=O)(S)OC[C@H]3O[C@@H](n4ccc(=O)[nH]c4=O)[C@H](O)[C@@H]3OP(=O)(S)OC[C@H]3O[C@@H](n4ccc5c(=O)[nH]c(N)nc54)[C@H](O)[C@@H]3OP(=O)(S)OC[C@H]3O[C@@H](n4cnc5c(N)ncnc54)[C@H](O)[C@@H]3OP(=O)(S)OC[C@H]3O[C@@H](n4cnc5c(N)ncnc54)[C@H](O)[C@@H]3OP(=O)(S)OC[C@H]3O[C@@H](n4ccc5c(=O)[nH]c(N)nc54)[C@H](O)[C@@H]3OP(=O)(S)OC[C@H]3O[C@@H](n4ccc(N)nc4=O)[C@H](O)[C@@H]3OP(=O)(S)OC[C@H]3O[C@@H](n4ccc(=O)[nH]c4=O)[C@H](O)[C@@H]3OP(=O)(S)OC[C@H]3O[C@@H](n4ccc(=O)[nH]c4=O)[C@H](O)[C@@H]3OP(=O)(S)OCC(O)COP(=O)(S)O[C@H]3[C@@H](O)[C@H](n4ccc(=O)[nH]c4=O)O[C@@H]3COP(=O)(S)O[C@H]3[C@@H](O)[C@H](n4ccc(=O)[nH]c4=O)O[C@@H]3COP(=O)(S)O[C@H]3[C@@H](O)[C@H](n4ccc(N)nc4=O)O[C@@H]3COP(=O)(S)O[C@H]3[C@@H](O)[C@H](n4ccc5c(=O)[nH]c(N)nc54)O[C@@H]3COP(=O)(S)O[C@H]3[C@@H](O)[C@H](n4cnc5c(N)ncnc54)O[C@@H]3COP(=O)(S)O[C@H]3[C@@H](O)[C@H](n4cnc5c(N)ncnc54)O[C@@H]3COP(=O)(S)O[C@H]3[C@@H](O)[C@H](n4ccc5c(=O)[nH]c(N)nc54)O[C@@H]3COP(=O)(S)O[C@H]3[C@@H](O)[C@H](n4ccc(=O)[nH]c4=O)O[C@@H]3COP(=O)(S)O[C@H]3[C@@H](O)[C@H](n4ccc(=O)[nH]c4=O)O[C@@H]3COP(=O)(S)O[C@H]3[C@@H](O)[C@H](n4ccc(N)nc4=O)O[C@@H]3COP(=O)(S)O[C@H]3[C@@H](O)[C@H](n4cnc5c(N)ncnc54)O[C@@H]3CO)[C@H]2O)c(=O)n1 (some centres undefined) |
